Measured values as given in PMC4168221 (Clinical Drug Investigation, 2014).
Entries after “also recorded” stand apart in the source; their conditions may differ. Where two headings read alike, the source gives them in different places. Each block holds one compound with its values, some of them ahead of it.

How the values were obtained:
[1] = single dose of canagliflozin 100 mg; non-Japanese patients with normal renal function or mild renal impairment; cited from earlier work
[2] = Urinary pharmacokinetics of unchanged canagliflozin; type: in vivo, human (Japanese patients with type 2 diabetes mellitus); conditions: for Ae0–72h% (cumulative urinary excretion rate from time zero to 72 h) / CLR: mean (SD)
In short: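 Per period, urine was collected at 11–0 h pre-dose, then 0–4.5, 4.5–10.5, 10.5–13, 13–24, 24–48 and 48–72 h after a single oral 100 or 200 mg dose. Volumes were recorded, and mixed aliquots were stored at −20 °C. Parent drug was measured by solid-phase extraction then HPLC–MS/MS (validated 1–2,000 ng/mL).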

blood glucose = conditions: phase III; non-Japanese type 2 diabetes patients with moderate renal impairment (eGFR ≥30 and <50 mL/min/1.73 m^2); cited from earlier work
[3] = Japanese patients with type 2 diabetes; cited from earlier work
[4] = system: urinary glucose excretion; experiment: 24-h urinary glucose excretion, change from baseline; type: in vivo, human (Japanese patients with type 2 diabetes mellitus); conditions: both doses
In short: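 Each crossover period gave one oral single dose of test compound (100 or 200 mg) 10 min before breakfast, with ≥14-day washout and fixed meals. Change was taken from the baseline day.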

[5] = Safety: adverse events after single doses; type: in vivo, human (Japanese patients with type 2 diabetes mellitus)
In short: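 Adverse events were recorded with intensity and relation to drug, then coded by system organ class and preferred term (MedDRA/J 15.0). Adverse drug reactions were events the investigator judged reasonably related. Also checked: laboratory tests, renal function, vital signs, body weight and 12-lead ECG. Patients were hospitalised and received single 100 and 200 mg oral doses in crossover.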

[6] = type: in vivo, human (Japanese patients with type 2 diabetes mellitus); conditions: for AUC∞ / C max / CL/F / Vd/F / t ½: mean (SD); for t max: median (range)
In short: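 Single oral dose (100 or 200 mg) given before breakfast in a two-period crossover. Blood was drawn pre-dose and at 0.5–72 h (13 samples) into K2EDTA, iced, centrifuged, and plasma stored at −20 °C. Parent drug was measured by HPLC–MS/MS (1–2,000 ng/mL). Metabolites were measured by acetonitrile precipitation then HPLC–MS/MS (5–10,000 ng/mL). Group ratios are least square means with 90 % CI.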

[7] = system: urinary glucose excretion; conditions: cited from earlier work
[8] = cited from earlier work
[9] = canagliflozin 100 mg, moderate renal impairment (n = 12)
[10] = canagliflozin 100 mg, normal renal function or mild renal impairment (n = 12)
[11] = canagliflozin 200 mg, moderate renal impairment (n = 12)
[12] = canagliflozin 200 mg, normal renal function or mild renal impairment (n = 12)
[13] = Moderate renal impairment, canagliflozin 100 mg (n = 12)
[14] = Moderate renal impairment, canagliflozin 200 mg (n = 12)
[15] = Normal renal function or mild renal impairment, canagliflozin 100 mg (n = 12)
[16] = Normal renal function or mild renal impairment, canagliflozin 200 mg (n = 12)
[17] = single doses of 100 and 200 mg, all patients
[18] = canagliflozin 100 mg single dose
[19] = canagliflozin 100 mg single dose, moderate renal impairment (n = 12)
[20] = canagliflozin 200 mg single dose
[21] = canagliflozin 200 mg single dose, moderate renal impairment (n = 12)

amount of canagliflozin excreted into urine from 0 to 72 h (urinary excretion ratio of unchanged drug) ([2]; % of the dose, both doses): < 1%
Ae0–72h% (cumulative urinary excretion rate from time zero to 72 h) [2, 9]: 0.538 (0.229) %
CLR [2, 9]: 0.064 (0.021) L/h
Ae0–72h% (cumulative urinary excretion rate from time zero to 72 h) [2, 10]: 0.541 (0.168) %
CLR [2, 10]: 0.085 (0.037) L/h
Ae0–72h% (cumulative urinary excretion rate from time zero to 72 h) [2, 11]: 0.480 (0.143) %
CLR [2, 11]: 0.058 (0.022) L/h
Ae0–72h% (cumulative urinary excretion rate from time zero to 72 h) [2, 12]: 0.559 (0.182) %
CLR [2, 12]: 0.080 (0.029) L/h
time to reach maximum concentration (C max), median ([6]; 100 and 200 mg single doses): ≤ 1 h
AUC∞ ratio (90 % CI) of least square means, moderate renal impairment relative to normal renal function or mild renal impairment [6, 18]: 1.258 (1.061–1.490)
C max ratio (90 % CI) of least square means, moderate renal impairment relative to normal renal function or mild renal impairment [6, 18]: 0.982 (0.821–1.173)
AUC∞ ratio (90 % CI) of least square means, moderate renal impairment relative to normal renal function or mild renal impairment ([6]; canagliflozin 100 mg single dose, listed as canagliflozin): 1.258 [1.061–1.490]
AUC∞ [6, 19]: 8,766 (2551) ng·h/mL
C max [6, 19]: 1,197.13 (310.56) ng/mL
CL/F [6, 9]: 12.15 (2.87) L/h
Vd/F [6, 9]: 264 (81) L
t ½ [6, 9]: 15.50 (4.35) h
t max [6, 9]: 1.0 (1.0–3.0) h
CL/F [6, 10]: 15.24 (3.65) L/h
Vd/F [6, 10]: 269 (66) L
t ½ [6, 10]: 12.58 (3.14) h
t max [6, 10]: 1.0 (1.0–3.0) h
AUC∞ ratio (90 % CI) of least square means, moderate renal impairment relative to normal renal function or mild renal impairment [6, 20]: 1.216 (1.026–1.441)
C max ratio (90 % CI) of least square means, moderate renal impairment relative to normal renal function or mild renal impairment [6, 20]: 0.989 (0.827–1.182)
AUC∞ ratio (90 % CI) of least square means, moderate renal impairment relative to normal renal function or mild renal impairment ([6]; canagliflozin 200 mg single dose, listed as canagliflozin): 1.216 [1.026–1.441]
AUC∞ [6, 21]: 17,835 (4434) ng·h/mL
C max [6, 21]: 2,333.36 (414.90) ng/mL
CL/F [6, 11]: 11.73 (2.36) L/h
Vd/F [6, 11]: 242 (67) L
t ½ [6, 11]: 15.15 (6.68) h
t max [6, 11]: 1.0 (1.0–2.0) h
CL/F [6, 12]: 14.43 (3.73) L/h
Vd/F [6, 12]: 244 (53) L
t ½ [6, 12]: 12.10 (2.66) h
t max [6, 12]: 1.0 (1.0–6.0) h
half-life (t ½) ([6]; patients with normal or mild renal impairment, both doses): over 12 h
AUC from time zero to 24 h ([6]; single dose of 100 mg, Japanese population with mild or no renal impairment): 5,645 ng·h/mL
Structure (SMILES): Cc1ccc([C@@H]2O[C@H](CO)[C@@H](O)[C@H](O)[C@H]2O)cc1Cc1ccc(-c2ccc(F)cc2)s1 [Canagliflozin, canagliflozin]
mean 24-h urinary excretion ratio [1]: 0.55%
blood glucose-lowering effect compared with placebo (blood glucose): significant blood glucose-lowering effect
body weight [3]: significantly reduced
ΔUGE24 h in moderate renal impairment relative to normal renal function or mild renal impairment [4]: approximately 70%
Adverse events Total: Incidence [5, 13]: 25.0%
Adverse events Total: No. of events [5, 13]: 3
Adverse events Total: No. of subjects [5, 13]: 3
Back pain: Incidence [5, 13]: 0.0%
Back pain: No. of events [5, 13]: 0
Back pain: No. of subjects [5, 13]: 0
Blood CPK increased: Incidence [5, 13]: 0.0%
Blood CPK increased: No. of events [5, 13]: 0
Blood CPK increased: No. of subjects [5, 13]: 0
Blood creatinine increased: Incidence [5, 13]: 0.0%
Blood creatinine increased: No. of events [5, 13]: 0
Blood creatinine increased: No. of subjects [5, 13]: 0
Blood glucose increased: Incidence [5, 13]: 0.0%
Blood glucose increased: No. of events [5, 13]: 0
Blood glucose increased: No. of subjects [5, 13]: 0
Constipation: Incidence [5, 13]: 0.0%
Constipation: No. of events [5, 13]: 0
Constipation: No. of subjects [5, 13]: 0
Diarrhea: Incidence [5, 13]: 0.0%
Diarrhea: No. of events [5, 13]: 0
Diarrhea: No. of subjects [5, 13]: 0
Nasopharyngitis: Incidence [5, 13]: 8.3%
Nasopharyngitis: No. of events [5, 13]: 1
Nasopharyngitis: No. of subjects [5, 13]: 1
Pollakiuria: Incidence [5, 13]: 8.3%
Pollakiuria: No. of events [5, 13]: 1
Pollakiuria: No. of subjects [5, 13]: 1
Protein urine present: Incidence [5, 13]: 8.3%
Protein urine present: No. of events [5, 13]: 1
Protein urine present: No. of subjects [5, 13]: 1
Adverse events Total: Incidence [5, 14]: 8.3%
Adverse events Total: No. of events [5, 14]: 1
Adverse events Total: No. of subjects [5, 14]: 1
Back pain: Incidence [5, 14]: 0.0%
Back pain: No. of events [5, 14]: 0
Back pain: No. of subjects [5, 14]: 0
Blood CPK increased: Incidence [5, 14]: 0.0%
Blood CPK increased: No. of events [5, 14]: 0
Blood CPK increased: No. of subjects [5, 14]: 0
Blood creatinine increased: Incidence [5, 14]: 0.0%
Blood creatinine increased: No. of events [5, 14]: 0
Blood creatinine increased: No. of subjects [5, 14]: 0
Blood glucose increased: Incidence [5, 14]: 0.0%
Blood glucose increased: No. of events [5, 14]: 0
Blood glucose increased: No. of subjects [5, 14]: 0
Constipation: Incidence [5, 14]: 0.0%
Constipation: No. of events [5, 14]: 0
Constipation: No. of subjects [5, 14]: 0
Diarrhea: Incidence [5, 14]: 0.0%
Diarrhea: No. of events [5, 14]: 0
Diarrhea: No. of subjects [5, 14]: 0
Nasopharyngitis: Incidence [5, 14]: 8.3%
Nasopharyngitis: No. of events [5, 14]: 1
Nasopharyngitis: No. of subjects [5, 14]: 1
Pollakiuria: Incidence [5, 14]: 0.0%
Pollakiuria: No. of events [5, 14]: 0
Pollakiuria: No. of subjects [5, 14]: 0
Protein urine present: Incidence [5, 14]: 0.0%
Protein urine present: No. of events [5, 14]: 0
Protein urine present: No. of subjects [5, 14]: 0
Adverse events Total: Incidence [5, 15]: 16.7%
Adverse events Total: No. of events [5, 15]: 3
Adverse events Total: No. of subjects [5, 15]: 2
Back pain: Incidence [5, 15]: 8.3%
Back pain: No. of events [5, 15]: 1
Back pain: No. of subjects [5, 15]: 1
Blood CPK increased: Incidence [5, 15]: 0.0%
Blood CPK increased: No. of events [5, 15]: 0
Blood CPK increased: No. of subjects [5, 15]: 0
Blood creatinine increased: Incidence [5, 15]: 0.0%
Blood creatinine increased: No. of events [5, 15]: 0
Blood creatinine increased: No. of subjects [5, 15]: 0
Blood glucose increased: Incidence [5, 15]: 0.0%
Blood glucose increased: No. of events [5, 15]: 0
Blood glucose increased: No. of subjects [5, 15]: 0
Constipation: Incidence [5, 15]: 8.3%
Constipation: No. of events [5, 15]: 1
Constipation: No. of subjects [5, 15]: 1
Diarrhea: Incidence [5, 15]: 8.3%
Diarrhea: No. of events [5, 15]: 1
Diarrhea: No. of subjects [5, 15]: 1
Nasopharyngitis: Incidence [5, 15]: 0.0%
Nasopharyngitis: No. of events [5, 15]: 0
Nasopharyngitis: No. of subjects [5, 15]: 0
Pollakiuria: Incidence [5, 15]: 0.0%
Pollakiuria: No. of events [5, 15]: 0
Pollakiuria: No. of subjects [5, 15]: 0
Protein urine present: Incidence [5, 15]: 0.0%
Protein urine present: No. of events [5, 15]: 0
Protein urine present: No. of subjects [5, 15]: 0
Adverse events Total: Incidence [5, 16]: 25.0%
Adverse events Total: No. of events [5, 16]: 4
Adverse events Total: No. of subjects [5, 16]: 3
Back pain: Incidence [5, 16]: 0.0%
Back pain: No. of events [5, 16]: 0
Back pain: No. of subjects [5, 16]: 0
Blood CPK increased: Incidence [5, 16]: 8.3%
Blood CPK increased: No. of events [5, 16]: 1
Blood CPK increased: No. of subjects [5, 16]: 1
Blood creatinine increased: Incidence [5, 16]: 8.3%
Blood creatinine increased: No. of events [5, 16]: 1
Blood creatinine increased: No. of subjects [5, 16]: 1
Blood glucose increased: Incidence [5, 16]: 8.3%
Blood glucose increased: No. of events [5, 16]: 1
Blood glucose increased: No. of subjects [5, 16]: 1
Constipation: Incidence [5, 16]: 0.0%
Constipation: No. of events [5, 16]: 0
Constipation: No. of subjects [5, 16]: 0
Diarrhea: Incidence [5, 16]: 0.0%
Diarrhea: No. of events [5, 16]: 0
Diarrhea: No. of subjects [5, 16]: 0
Nasopharyngitis: Incidence [5, 16]: 8.3%
Nasopharyngitis: No. of events [5, 16]: 1
Nasopharyngitis: No. of subjects [5, 16]: 1
Pollakiuria: Incidence [5, 16]: 0.0%
Pollakiuria: No. of events [5, 16]: 0
Pollakiuria: No. of subjects [5, 16]: 0
Protein urine present: Incidence [5, 16]: 0.0%
Protein urine present: No. of events [5, 16]: 0
Protein urine present: No. of subjects [5, 16]: 0
adverse events considered related to the study drug [5, 17]: Only one case of pollakiuria and one of diarrhea were considered to be related to the study drug
hypoglycemia [5, 17]: no patient developed hypoglycemia; also recorded: None of the patients developed hypoglycemia; also recorded: no cases of hypoglycemia

Structure (SMILES): OC[C@H]1O[C@@H](c2ccc(F)c(Cc3cc4ccccc4s3)c2)[C@H](O)[C@@H](O)[C@@H]1O [Ipragliflozin]
UGE in each estimated GFR (eGFR) class [7]: significantly increased

Structure (SMILES): CCOc1ccc(Cc2cc([C@@H]3O[C@H](CO)[C@@H](O)[C@H](O)[C@H]3O)ccc2Cl)cc1 [dapagliflozin]
C max and AUC as a function of renal function [8]: increased incrementally with declining renal function

Structure (SMILES): OC[C@H]1O[C@@H](c2ccc(Cl)c(Cc3ccc(O[C@H]4CCOC4)cc3)c2)[C@H](O)[C@@H](O)[C@@H]1O [empagliflozin]
CLR in patients with moderate renal impairment [8]: decreased
systemic exposure in patients with moderate renal impairment [8]: moderately increased
